# Source: PubChem BioAssay (several laboratories)
# PHOSPHO1 inh: inhibitors of human PHOSPHO1 phosphatase | Q8TCT1 | recombinant PHOSPHO1, absorbance phosphatase assay | inhibition, % at 13.3 µM | 290,000 tested, 1.1% active; in the data active means inhibition above about 60%
# Target sequence (Q8TCT1 whole entry, looked up): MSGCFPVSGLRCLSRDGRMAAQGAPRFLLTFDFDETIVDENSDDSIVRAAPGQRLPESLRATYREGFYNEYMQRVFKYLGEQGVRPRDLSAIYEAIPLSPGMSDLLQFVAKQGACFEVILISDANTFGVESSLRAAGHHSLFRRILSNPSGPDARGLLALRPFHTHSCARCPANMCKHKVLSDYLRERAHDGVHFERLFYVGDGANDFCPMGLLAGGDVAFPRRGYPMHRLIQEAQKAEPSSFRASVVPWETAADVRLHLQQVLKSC
# HCV core dimer: blocks dimerization of HCV core protein. TR-FRET GST/Flag-core106 dimerization, 1536-well. inhibition, % at 5 µM. 300,000 tested, 0.33% active;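 active means inhibition above the mean of all tested compounds plus 3 SD, set per screening campaign, cut at about 45% in these data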
#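 Assay system: GST-tagged and Flag-tagged HCV core protein residues 1-106 / Times: compound-protein-antibody incubation 4 h at 22.5 °C / Signal: time-resolved FRET, ex 340 nm, em 617 and 671 nm / Evaluation: % inhibition based on acceptor/donor emission ratio / Benchmarks: wells lacking GST-core106 and wells with excess unlabelled core106 / Repeats: singlicate, one well per compound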
# NS3 helicase inh: HCV NS3 helicase inhibition. NS3 helicase DNA unwinding, Cy5 molecular beacon fluorescence. inhibition, % at 10.9 µM. 290,000 tested, 0.56% active;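 active means inhibition above the mean of all tested compounds plus 3 SD, set per campaign, cut at about 35% in these data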;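 further: 0% = DMSO wells and 100% = thioflavine S control wells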
#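 Measured by: Cy5 fluorescence, 0 and 60 min reads / Assay system: NS3 helicase fragment of HCV / Control set: low DMSO, high thioflavine S at 110 µM / Times: 1 h reaction at 25 °C, ATP-initiated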
# IMP-1 inh-1: inhibitors of Pseudomonas aeruginosa IMP-1 metallo-beta-lactamase | purified IMP-1, nitrocefin hydrolysis, epi-absorbance fluorescence | inhibition, % at 5.6 µM | 290,000 tested, 0.45% active;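 active means inhibition above the mean plus 3 SD of all compounds in the same screening run, cut at about 4.5% in these data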;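 further: 0% = IMP-1 with DMSO and 100% = DMSO wells lacking enzyme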
#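 Material – recombinant IMP-1 enzyme, purified · Amount – IMP-1 0.2 nM before substrate addition · Medium – HEPES buffer pH 7.1 with ZnSO4 and Brij 35 · Timing – 25 °C, 15 min preincubation, 25 min reaction · Measured by – plate fluorescence quenching by hydrolysis product, ex 480/em 530 nm · Read-out – percent enzyme inhibition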
# UBC9 SUMO inh: blocks human SUMOylation mediated by UBC9 | P63279 | HTRF SUMOylation assay, SAE1/SAE2 + UBC9, in vitro | inhibition, % at 35 µM | 290,000 tested, 0.36% active; in the data active means inhibition above about 50%, passing the limit was not always enough
# VIM-2 inh: inhibitors of Pseudomonas aeruginosa VIM-2 metallo-beta-lactamase | purified VIM-2, nitrocefin hydrolysis, epi-absorbance fluorescence | inhibition, % at 5.6 µM | 290,000 tested, 0.89% active | AID 1527;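 active means inhibition above the mean of all tested compounds plus 3 SD, cutoff set per screening run, cut at about 7.5% in these data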;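 further: red hydrolysis product quenches plate fluorescence so inhibitors raise well fluorescence; 0% = enzyme with DMSO and 100% = DMSO without enzyme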
# IMP-1 inh-2: selectivity counter-screen for VIM-2 inhibitors: IMP-1 metallo-beta-lactamase inhibitors | shares compounds with VIM-2 inh | purified IMP-1, nitrocefin hydrolysis, epi-absorbance fluorescence | inhibition, % at 5.6 µM | 1,300 tested, under 10 active | AID 1856; call rule not given here;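 further: 0% = enzyme with vehicle and 100% = vehicle without enzyme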
# VIM-2 FRET ctr: inhibits VIM-2 in FRET assay to exclude epi-absorbance artifacts; shares compounds with VIM-2 inh; inhibition, % at 5.6 µM; AID 1857; 1,300 tested, 23% active; purified VIM-2, CCF2 FRET substrate hydrolysis;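 active means inhibition above the mean of all tested compounds plus 3 SD, cut at about 19% in these data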;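 further: 0% = VIM-2 plus DMSO and 100% = no enzyme wells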
# TEM-1 counter: TEM-1 inhibition, counter-screen for VIM-2 inhibitors | shares compounds with VIM-2 inh | Purified TEM-1, nitrocefin hydrolysis, epi-absorbance fluorescence | inhibition, % at 5.6 µM | 1,300 tested, 3% active;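 active means inhibition above that campaign's mean inhibition plus 3 SD, cut at about 0.46% in these data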;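 further: 0% = TEM-1 with DMSO and 100% = TEM-1 with 100 µM potassium clavulanate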
# Target sequence (P62593 whole entry, looked up): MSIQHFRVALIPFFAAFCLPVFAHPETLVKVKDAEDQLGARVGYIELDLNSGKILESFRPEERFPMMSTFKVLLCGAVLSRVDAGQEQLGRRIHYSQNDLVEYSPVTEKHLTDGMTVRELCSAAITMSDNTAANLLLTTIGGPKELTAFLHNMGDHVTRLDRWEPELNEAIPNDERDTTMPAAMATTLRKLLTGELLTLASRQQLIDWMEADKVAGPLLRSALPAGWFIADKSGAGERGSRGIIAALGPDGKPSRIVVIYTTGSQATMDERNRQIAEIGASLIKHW
# VIM-2 inh conf: confirmation of P. aeruginosa VIM-2 metallo-beta-lactamase inhibitors; shares compounds with VIM-2 inh; purified VIM-2, nitrocefin hydrolysis, epi-absorbance; inhibition, % at 5.6 µM; 1,300 tested, 96% active;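 active means inhibition of the VIM-2 beta-lactamase enzyme above about 11% from the earlier first-round screen, limit read from the data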;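 further: 0% = VIM-2 with DMSO and 100% = buffer wells without enzyme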
# The depositor's hits bear a star; . = no result given. Compounds with a hit are over-represented: about 3.1% of the library has one in this group of screens.
SMILES,PHOSPHO1 inh,HCV core dimer,NS3 helicase inh,IMP-1 inh-1,UBC9 SUMO inh,VIM-2 inh,IMP-1 inh-2,VIM-2 FRET ctr,TEM-1 counter,VIM-2 inh conf
O=C(O)c1cccc(NC(=S)N/N=C/c2ccccc2OCc2cccc(Br)c2)c1,-6,.,24,-4,19,74*,-3,65*,-9,40*
CC(=O)NCCn1c(SCC(=O)c2ccccc2)nc2ccccc2c1=O,4,3,0,-2,18,14*,-2,24*,-4,20*
CCOC(=O)c1sc(NC(=O)C(C)(C)C)cc1C,30,2,-2,-2,12,-1,.,.,.,.
COCCn1c(SCC(=O)Nc2cc(C)on2)nnc1-c1ccccc1,40,4,-5,-1,17,-1,.,.,.,.
CC(COc1cccc2ccccc12)CN1CCN(C)CC1 (stereo unspecified),-47,-6,19,-2,6,22*,-2,2,-6,48*
Cn1cc(Cl)c(-c2n[nH]c(=S)n2-c2ccccc2)n1,1,-3,-8,-3,1,14*,-4,42*,-7,25*
O=[N+]([O-])c1cncc([N+](=O)[O-])c1Nc1cccc(O)c1,24,3,5,0,5,0,.,.,.,.
CCCCN(CC)CCNC(=O)c1cc2c(=O)n(CC)c3ccccc3c2s1,16,7,-14,-2,-5,14*,-3,-4,-5,19*
Cc1ccc(C(=O)CSc2nnc(-c3ccco3)n2Cc2ccccc2)cc1,-52,13,-8,-4,31,-1,.,.,.,.
CCOC(=O)C(=CNc1ccc(Cl)cn1)C(=O)OCC,16,-5,1,-1,11,2,.,.,.,.
N#CCCN(Cc1cccnc1)C(=S)NC(=O)C1CC1,40,-1,-1,-1,-11,-3,.,.,.,.
Cc1ccccc1Nc1c(F)c(F)c(F)c(F)c1C(=O)O,-5,0,19,-2,16,-2,.,.,.,.
CCN(CC)c1nc(-c2ccc(C(=O)NN)cc2)nc(-c2ccc(C(=O)NN)cc2)n1,27,.,-29,-3,18,75*,-3,4,-6,85*
CCOC(=O)c1sc(N2C(=O)C(O)=C(C(=O)c3ccco3)C2c2ccc(C)o2)nc1C (stereo unspecified),6,-10,26,-4,8,-4,.,.,.,.
O=C(COc1ccccc1)NCc1nnc2c3ccccc3c(-c3ccccc3)nn12,-14,6,-11,2,5,18*,2,6,1.0*,39*
CCC1CCCCN1CCCNC(=O)c1cc2c(=O)oc3ccc(C)cc3c2s1 (stereo unspecified),49,-7,-25,0,-11,12*,-3,5,-10,17*
Cn1c(C2CCCCC2)nc2ccccc21,19,1,6,-3,-5,-1,.,.,.,.
O=C(NCc1cccnc1)c1cccn2c(=O)c3sccc3nc12,27,7,-5,-1,30,26*,-3,-1,-9,51*
CCC1CCCCN1C(=O)c1cc2c(=O)n3cccc(C)c3nc2s1 (stereo unspecified),-32,1,2,-1,7,15*,-3,-2,-6,21*
CC(O)CNc1ccc(-c2n[nH]c(=O)c3ccccc23)cc1[N+](=O)[O-] (stereo unspecified),20,3,7,-3,-19,20*,-3,-3,-7,34*
Cc1cc(C(=O)CSc2nc3ccccc3c(=O)n2C)c(C)n1CC1CCCO1 (stereo unspecified),12,.,-2,-3,-8,-4,.,.,.,.
Cc1nc2ccccc2n1-c1ccccc1,1,-3,-1,-2,12,-1,.,.,.,.
Cc1cc(C)cc(Nc2c3c(nc4ncnn24)CCC3)c1,41,5,-13,-3,13,32*,-2,0,-6,48*
O=C(O)CC(CC(=O)Nc1nncs1)c1ccccc1 (stereo unspecified),-12,-1,-6,-3,5,-1,.,.,.,.
c1cn(-c2ccc(-c3ccnc4ncnn34)cc2)cn1,20,-4,-7,-1,10,45*,-3,2,-4,63*
SMILES,PHOSPHO1 inh,HCV core dimer,NS3 helicase inh,IMP-1 inh-1,UBC9 SUMO inh,VIM-2 inh,IMP-1 inh-2,VIM-2 FRET ctr,TEM-1 counter,VIM-2 inh conf
Cc1ccccc1N(C(=O)CNC(=O)c1ccco1)C(C(=O)NC1CCCC1)c1ccncc1 (stereo unspecified),13,-14,18,1,-22,-1,.,.,.,.
COc1cc(OC)c(NC(=O)Cc2cccs2)cc1Cl,22,7,0,-1,11,0,.,.,.,.
CCCOc1nc(C)cc(COC)c1C(N)=O,-8,-3,7,-2,22,-2,.,.,.,.
S=c1[nH]ncn1/N=C/c1cccs1,-10,0,1,-4,-9,-2,.,.,.,.
CC1(C)CC(NC(=O)COc2cc3oc(=O)c4c(c3cc2Cl)CCC4)CC(C)(C)N1,24,4,-2,0,4,34*,-2,1,-7,41*
CCn1c(SCC(=O)N(C)Cc2ccc(OC)c(F)c2)nc2cc(S(N)(=O)=O)ccc21,36,-5,-6,-3,2,-4,.,.,.,.
CC(=O)Nc1c2c(nn1-c1ccccc1)CSC2,-13,6,-4,-3,13,-2,.,.,.,.
O=C(O)c1ccccc1Sc1ncnc2sc3c(c12)CCC3,17,3,-4,-2,15,29*,-4,61*,-6,37*
CC1CCCCN1CCNC(=O)c1cc2c(=O)n(C)c3ccccc3c2n1C (stereo unspecified),15,-7,4,-4,8,20*,-2,4,-7,31*
Cc1cc(C(=O)NCC(=O)O)c(C)o1,19,-8,5,-3,0,0,.,.,.,.
CC1(C)CC(=O)C2=C(C1)OC(N)=C(C#N)C2C#Cc1ccccc1 (stereo unspecified),18,1,-1,-1,26,-4,.,.,.,.
Cc1ccccc1NC(=S)Nc1ccc(Br)cc1,-6,0,6,-3,0,-4,.,.,.,.
